In ChEMBL document CHEMBL3817796, “Discovery of Novel 15-Lipoxygenase Activators To Shift the Human Arachidonic Acid Metabolic Network toward Inflammation Resolution” (J Med Chem, 2016):
Activity calls are given as the source filed them. The rule behind the calls is not given here.

Experiments:
[1] = molecular target: T1, Polyunsaturated fatty acid lipoxygenase ALOX15 (Homo sapiens) (UniProt P16050); test: Activation of 15-LOX in human PMN assessed as 15-HETE production at 6.2 to 40 uM pre-incubated for 15 mins before A23187, Ca2+ and Mg2+ stimulation for 1 hr by LC-MS method
T1 sequence (whole entry): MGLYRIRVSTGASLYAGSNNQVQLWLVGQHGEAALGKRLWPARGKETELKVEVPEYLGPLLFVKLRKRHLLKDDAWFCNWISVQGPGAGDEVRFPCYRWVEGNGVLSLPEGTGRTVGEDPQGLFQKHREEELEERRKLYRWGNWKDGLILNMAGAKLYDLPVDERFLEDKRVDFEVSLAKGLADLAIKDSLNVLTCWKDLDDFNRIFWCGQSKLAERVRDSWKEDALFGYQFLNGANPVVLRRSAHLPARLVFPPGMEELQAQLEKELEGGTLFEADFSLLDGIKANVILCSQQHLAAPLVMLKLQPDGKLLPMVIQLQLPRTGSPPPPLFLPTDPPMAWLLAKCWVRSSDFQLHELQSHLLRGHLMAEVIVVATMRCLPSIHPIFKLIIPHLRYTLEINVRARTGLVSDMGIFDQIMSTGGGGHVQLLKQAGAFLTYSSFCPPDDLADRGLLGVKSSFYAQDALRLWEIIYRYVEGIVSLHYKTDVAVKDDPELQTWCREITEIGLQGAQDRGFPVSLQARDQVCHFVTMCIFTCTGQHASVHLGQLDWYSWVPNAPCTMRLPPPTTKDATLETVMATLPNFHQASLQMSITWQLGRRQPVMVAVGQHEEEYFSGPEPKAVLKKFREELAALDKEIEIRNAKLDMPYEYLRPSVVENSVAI
In short: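 PMNs preincubated 15 min at 37 °C with compound or vehicle, then stimulated 1 h at 37 °C with 10 μM A23187 plus 2 mM Ca2+ and 2 mM Mg2+. Reactions stopped with cold methanol. Eicosanoids quantified by LC-MS.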

[2] = molecular target: T2, Polyunsaturated fatty acid 5-lipoxygenase (Homo sapiens) (UniProt P09917); test: Activation of human 5-LOX assessed as H2DCFDA oxidation at 100 uM using arachidonic acid substrate incubated for 5 mins by fluorescence assay
T2 sequence (whole entry): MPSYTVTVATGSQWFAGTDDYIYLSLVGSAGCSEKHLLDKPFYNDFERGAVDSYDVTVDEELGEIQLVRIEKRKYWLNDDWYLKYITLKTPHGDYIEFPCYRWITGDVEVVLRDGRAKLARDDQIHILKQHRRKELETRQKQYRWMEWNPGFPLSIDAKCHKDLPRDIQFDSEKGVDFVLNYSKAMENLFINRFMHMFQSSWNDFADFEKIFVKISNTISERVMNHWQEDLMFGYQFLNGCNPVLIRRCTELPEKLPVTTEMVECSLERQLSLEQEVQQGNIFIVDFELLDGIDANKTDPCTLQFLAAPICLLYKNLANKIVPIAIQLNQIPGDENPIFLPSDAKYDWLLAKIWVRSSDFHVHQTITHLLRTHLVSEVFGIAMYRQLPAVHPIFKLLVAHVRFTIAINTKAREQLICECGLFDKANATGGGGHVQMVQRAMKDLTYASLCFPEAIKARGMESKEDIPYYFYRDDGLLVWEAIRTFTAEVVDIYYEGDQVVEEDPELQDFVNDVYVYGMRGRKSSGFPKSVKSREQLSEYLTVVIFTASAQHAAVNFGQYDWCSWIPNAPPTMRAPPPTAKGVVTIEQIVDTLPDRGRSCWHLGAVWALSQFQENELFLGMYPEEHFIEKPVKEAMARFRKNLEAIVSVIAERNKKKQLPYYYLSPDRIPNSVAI
In short: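 Human 5-LOX activity followed as AA-driven oxidation of H2DCFDA to fluorescent dichlorofluorescein (ex 500/em 520 nm), recorded for 5 min. Compound handled as in the 15-LOX assay.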

Activity [1]: Active
Activity [2]: < 5%
SMILES: CN1CCN(CC(=O)N2N=C3/C(=C/c4ccccc4)CCCC3C2c2ccccc2)CC1 (configuration not stated)
